Screening data deposited in PubChem BioAssay by Broad Institute.
T cruzi repl: T. cruzi replication inhibition; hit rate 1.4% among 300,000; T. cruzi beta-gal in NIH3T3, luminescence, 90 h; AID 1885; inhibition, % (concentration not given with the values);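 active means mean inhibition across valid replicates above about 55%, limit read from the data; inconclusive means mean below that limit but half or more replicates reach it; inactive means mean below it, under half of replicates reach it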;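 further: signal also drops with host cell toxicity which is not excluded here; higher percent means less beta-gal luminescence so fewer parasites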
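System: mouse NIH/3T3 fibroblasts infected with β-gal-expressing T. cruzi Tulahuen C4 / Input: NIH/3T3 cells, 5,000 per well / Buffer or medium: Low-serum DMEM with 2% FBS / Probe or stimulus: 5000 reporter trypomastigotes per well / Schedule: ≥90 h infection period, 3 h prior cell attachment / Measured by: GalScreen luminescence, 60 min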
HIF act: HIF pathway transcriptional activation; AID 1910; hit rate 0.32% among 300,000; U2OS HRE-luciferase reporter, luminescence; normalized: DMSO 0%, desferrioxamine 100%; activation, % at 7.5 µM (by protocol);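 active means mean activation of at least 10% of the iron chelator positive control signal, with at least half of replicates also reaching 10%; inconclusive means mean and replicate majority disagree about reaching 10%; inactive means mean and most replicates under 10%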
AI-2 QS modul: modulators of Vibrio harveyi AI-2 quorum sensing system. hit rate 0.4% among 300,000. Vibrio harveyi JMH597 AI-2 luminescence/OD600 ratio, 9 h; stronger effect = lower value; strain lacks LuxN and CqsS sensors; 0 = neutral-control median. activity change, % at 7.5 µM; in the data active means activity change below about -75%, passing the limit was not always enough; inconclusive means no clear call, values can overlap the other calls;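 further: luminescence divided by OD600 gain over 9 h not by final OD600 alone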
ARNT TACC3 PPI: disrupts binding between human ARNT and TACC3. inhibition, % at 9.99 µM. AlphaScreen His-ARNT PAS-B/GST-TACC3 binding, luminescence; TACC3 fragment carries E629A point mutation. hit rate 0.66% among 390,000. Q9Y6A5. AID 623870;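 active means mean inhibition of replicates at least 50% and at least half of replicates each reaching 50%; inconclusive means half or more replicates reach 50% but mean below 50%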
Each line names hits and unclear results; the compound was inactive in the other large screens. Compounds with a hit are over-represented: about 2% of the library has one in this group of screens.

O=C(Nc1nc(-c2ccccn2)cs1)Nc1ccc(F)cc1F	T cruzi repl 55.5
C[C@H](CO)N1C[C@H](C)[C@H](CN(C)S(=O)(=O)c2ccc(F)cc2)Oc2c(NC(=O)Nc3ccc4c(c3)OCO4)cccc2C1=O	none (no result: T cruzi repl, HIF act, AI-2 QS modul)
Cc1ccc(S(=O)(=O)N(C)C[C@@H]2OCCCC[C@H](C)Oc3ccc(NS(=O)(=O)c4cccs4)cc3C(=O)N([C@@H](C)CO)C[C@@H]2C)cc1	none (no result: T cruzi repl, HIF act, AI-2 QS modul)
c1coc(CNc2nc(N3CCCCC3)nc3ccccc23)c1	none
CCC(C)N(CC(=O)Nc1cccc(C)c1C)C(=O)CCl (centres undefined)	T cruzi repl 69
CO[C@@H]1CN(C)C(=O)c2ccc(NC(=O)Nc3ccccc3F)cc2OC[C@H](C)NC[C@@H]1C	none (no result: T cruzi repl, HIF act, AI-2 QS modul)
Cc1ccc2c(c1)S/C(=C/c1ccc[n+](C)c1)N2CCO	T cruzi repl 57
CC1(C)CC2CC(C)(CN2C(=O)c2ccc([N+](=O)[O-])cc2)C1 (centres undefined)	none
Cc1ccc(NC(=O)CSc2nc3ccccc3c(=O)n2CCCN2CCCCC2)cc1Cl	T cruzi repl 56
O=C(COC(=O)c1ccco1)Nc1nnc(-c2ccccc2)o1	ARNT TACC3 PPI 59.8
c1ccc(-c2nc(-c3ccccn3)nc(-c3ccccn3)n2)nc1	ARNT TACC3 PPI 51
C[C@@H]1CN([C@@H](C)CO)C(=O)c2cc(NC(=O)Cn3cnnn3)ccc2O[C@H]1CN(C)C(=O)NC1CCCCC1	none (no result: T cruzi repl, HIF act, AI-2 QS modul)
CN1[C@@H]2c3ccc(-c4ccc(F)cc4)c(=O)n3C[C@@H]2[C@@H](CO)[C@@H]1C(=O)NCc1ccccn1	none (no result: T cruzi repl, HIF act, AI-2 QS modul)
O=S(=O)(c1ccc(NC(=S)NCc2ccco2)cc1)N1CCCCC1	AI-2 QS modul -88 (no result: T cruzi repl, HIF act)
CC(=O)Nc1ccc(S(=O)(=O)c2ccc([N+](=O)[O-])cc2)cc1	T cruzi repl 70
C[C@H](NC(=O)C[C@H]1CC[C@@H](NC(=O)c2cccnc2)[C@@H](CO)O1)c1ccccc1	none (no result: T cruzi repl, HIF act, AI-2 QS modul)
COc1ccc(Nc2cc(C)nc(NCc3ccccc3)n2)cc1	T cruzi repl 61
NCC12CC3CC(C1)CC(c1ccc(Cl)cc1)(C3)C2	T cruzi repl 64
Cc1cc(NCCCN2CCOCC2)n2ncc(-c3ccccc3)c2n1	none
O=C(c1ccc(Cl)c(S(=O)(=O)N2CCc3ccccc32)c1)N1CCN(c2ccccc2O)CC1	none (no result: T cruzi repl, HIF act, AI-2 QS modul)
CC1CC(C)C[N+](=C2C=C(N3CCCC3)CC(C)(C)C2)C1 (centres undefined)	T cruzi repl 59
Cc1cccc(N2CCN(C(=O)c3ccc(Cl)c(S(=O)(=O)N4CCc5ccccc5C4)c3)CC2)c1C	T cruzi repl 59
CCCN1C(=O)/C(=C/c2ccc(C)s2)SC1=Nc1ccc(OC)cc1	none
COc1ccc(-c2ccc3n(c2=O)C[C@H]2[C@H](CO)[C@@H](C(=O)N(C)C)N(CC4CCOCC4)[C@@H]32)cc1	none (no result: T cruzi repl, HIF act, AI-2 QS modul)
CCOC(=O)c1c(NC(=O)CSc2nc3ccc(C)cc3[nH]2)sc2c1CC(C)(C)NC2(C)C	T cruzi repl 61
O=C(Nc1ccc2c(c1)[C@H]1C[C@H](CC(=O)N3CCOCC3)O[C@H](CO)[C@H]1O2)C1CCOCC1	none (no result: T cruzi repl, HIF act, AI-2 QS modul)
COCCn1c(=S)[nH]c2cc(C(=O)N3CCc4ccccc43)ccc2c1=O	AI-2 QS modul -78
Cc1ccc(S(=O)(=O)Nc2ccc3c(c2)C(=O)N([C@H](C)CO)C[C@H](C)[C@H](CN(C)C(=O)NC2CCCCC2)O3)cc1	none (no result: T cruzi repl, HIF act, AI-2 QS modul)
C[C@H](CO)N1C[C@H](C)[C@@H](CN(C)S(=O)(=O)c2cccs2)Oc2ccc(NC(=O)Cc3cn(C)c4ccccc34)cc2C1=O	none (no result: T cruzi repl, HIF act, AI-2 QS modul)
O=C(C#Cc1ccccc1)Nc1ccccc1F	AI-2 QS modul -87
CCOc1ccccc1NC(=O)COc1ccc2c(c1)OCO2	HIF act 14
O=C(Nc1cc(F)ccc1F)N[C@H]1CC[C@H](CCNC(=O)c2cnccn2)O[C@@H]1CO	none (no result: T cruzi repl, HIF act, AI-2 QS modul)
O=C(Nc1ccccc1F)N1C[C@@H]2[C@H](c3ccccc31)[C@H](CO)N2C(=O)Cc1ccccc1	none (no result: T cruzi repl, HIF act, AI-2 QS modul)
C/C(=N\NC(=O)c1nnn(-c2nonc2N)c1-c1ccccc1)c1ccccc1O	T cruzi repl 61, HIF act 33
Cc1ccnc(NC(c2ccsc2)c2ccc3ccc(C)nc3c2O)c1 (centres undefined)	T cruzi repl 63
Cc1ccc2[nH]c3nc(NN)nnc3c2c1	ARNT TACC3 PPI 61
O=C(Nc1ccc(N2CCN(C(=O)c3ccc(Cl)cc3)CC2)cc1)c1cc2ccccc2o1	none
O=C(N/N=C/c1cc2c3c(c1O)CCCN3CCC2)c1ccccc1O	T cruzi repl 59, HIF act 55 (no result: ARNT TACC3 PPI)
C#CCOCCOCCOCCNc1nc(N2CCN(C(=O)[C@H](CCCCN)n3cc([C@@H](N)CC(C)C)nn3)CC2)nc(N2CCN(C(=O)[C@H](Cc3cc4ccccc4[nH]3)n3cc([C@@H](N)Cc4ccc(O)cc4)nn3)CC2)n1	ARNT TACC3 PPI 46
O=C(COc1ccccc1)Nc1nnc(-c2ccccc2)o1	ARNT TACC3 PPI 93.2
Cc1cc(=O)[nH]c(N/N=C/C2=C(N3CCOCC3)C(=C\c3ccc(Cl)cc3)/CC2)n1	ARNT TACC3 PPI 24
CC(=O)Nc1ccc2nc(NC(=O)c3ccc([N+](=O)[O-])s3)sc2c1	T cruzi repl 56 (no result: ARNT TACC3 PPI)
Cc1noc(C)c1NC(=O)Nc1ccc2c(c1)C(=O)N([C@@H](C)CO)C[C@H](C)[C@H](CN(C)S(C)(=O)=O)O2	none (no result: T cruzi repl, HIF act, AI-2 QS modul)
Cn1c(SCC(=O)Nc2ccccc2)nnc1-c1ccc(NC(=O)CCc2ccccc2)cc1	HIF act 26
CCC(=O)N1C[C@@H](C)[C@@H](OC)CN(C)C(=O)c2ccc(NC(=O)NC(C)C)cc2OC[C@@H]1C	none (no result: T cruzi repl, HIF act, AI-2 QS modul)
O=C(COc1ccccc1)Nc1nnc(-c2ccco2)o1	ARNT TACC3 PPI 74.1
COc1ccc(C(NC(=O)C(C)C)c2ccc3cccnc3c2O)cc1 (centres undefined)	HIF act 121
CC(=O)N(Cc1cccnc1)c1cccc(-c2nc3ccccc3s2)c1	T cruzi repl 59
CO[C@@H]1CN(C)C(=O)c2ccc(NS(=O)(=O)c3ccccc3)cc2OC[C@@H](C)NC[C@@H]1C	none (no result: T cruzi repl, HIF act, AI-2 QS modul)
O=C(/C=C/c1ccccc1)NC(=S)NNC(=O)c1cccnc1	AI-2 QS modul -111
CCCn1c(NC(=S)Nc2ccccc2)nc2ccccc21	none
CC(C)N(CC(=O)Nc1ccc(Cl)cc1C(F)(F)F)C(=O)CCl	T cruzi repl 83
c1ccc(Nc2ccccc2Nc2ccccn2)nc1	none
Cc1ccc(S(=O)(=O)Nc2ccc3c(c2)CC(=O)N([C@@H](C)CO)C[C@H](C)[C@H](CN(C)C(=O)Nc2ccc(F)cc2)O3)cc1	none (no result: T cruzi repl, HIF act, AI-2 QS modul)
O=C(NC1CCCCC1)C(c1ccccc1)N(C(=O)Cc1ccsc1)c1ccccc1 (centres undefined)	none
Cc1cc(C(=O)Nc2cccc3c2O[C@H](CN(C)C(=O)Nc2ccc4c(c2)OCO4)[C@H](C)CN([C@H](C)CO)C3=O)n(C)n1	none (no result: T cruzi repl, HIF act, AI-2 QS modul)
